# Assay outcomes from PubChem.
# Rows were chosen to be rich in hits. Some 0.79% of all compounds tested hit in one or more screens of this group.
# hIAP activ: human IAP activation; activation factor at 10 µM; 0.16% of 330,000 active; P09923; purified human IAP, CDP-Star luminescence, 30 min; hits give high values; 1 = vehicle-only enzyme, 0 = enzyme-free background;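 active means activation factor of the enzyme at least 2-fold when tested at 20 µM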
# Target sequence (P09923 whole entry, looked up): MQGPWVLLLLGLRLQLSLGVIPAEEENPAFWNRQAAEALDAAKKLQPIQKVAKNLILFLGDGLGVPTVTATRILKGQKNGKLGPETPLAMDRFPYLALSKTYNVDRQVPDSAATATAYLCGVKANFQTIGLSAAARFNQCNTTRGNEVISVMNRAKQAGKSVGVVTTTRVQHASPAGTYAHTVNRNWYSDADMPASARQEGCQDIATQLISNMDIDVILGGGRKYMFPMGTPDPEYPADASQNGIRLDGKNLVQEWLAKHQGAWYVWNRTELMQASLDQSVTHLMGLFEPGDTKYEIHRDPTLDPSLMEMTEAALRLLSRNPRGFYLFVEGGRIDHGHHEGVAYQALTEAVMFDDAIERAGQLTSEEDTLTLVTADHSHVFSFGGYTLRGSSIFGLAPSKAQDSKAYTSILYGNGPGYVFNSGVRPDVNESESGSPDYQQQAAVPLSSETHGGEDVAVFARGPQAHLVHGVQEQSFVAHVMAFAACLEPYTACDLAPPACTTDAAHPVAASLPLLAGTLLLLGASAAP
# mIAP inh: blocks mouse intestinal alkaline phosphatase | purified mouse IAP, CDP-Star luminescence, 30 min | 0.2% of 330,000 active | inhibition, % at 10 µM | AID 2806;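 active means inhibition of at least 40% at 10 µM in the primary screen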;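 further: plate controls were DMSO with enzyme for no effect and no enzyme wells for full effect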
# bIAP inhibitor: blocks bovine intestinal alkaline phosphatase activity; AID 1019; 190,000 tested, under 10 active; purified bovine IAP, CDP-star luminescence, 30 min; inhibition, % at 20 µM;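 active means over 50% inhibition of intestinal alkaline phosphatase at 20 µM in the single-dose screen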
#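 test system = bovine IAP enzyme | medium = DEA buffer 100 mM, pH 9.8, with MgCl2 1.0 mM, ZnCl2 0.02 mM | detection = luminescence | dosing = single compound dose of 20 µM, 2% DMSO final | incubation = 30 min reaction at room temperature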
# hIAP block: human IAP inhibition. purified IAP, CDP-Star luminescence, 30 min. P09923. inhibition, % at 10 µM. 0.12% of 330,000 active. AID 2544;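 active means inhibition reaching a set limit with compound at 10 µM in the primary screen, cut at about 35% in these data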;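 further: plate controls were DMSO wells with enzyme for no effect and no-enzyme buffer wells for full effect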
# bIAP activator: increases bovine intestinal alkaline phosphatase activity; activation factor at 20 µM; purified bovine IAP, CDP-star luminescence, 30 min; hits give high values; fold of DMSO-control signal, blank-subtracted; 0.17% of 200,000 active;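 active means activation factor of 2 or more at 20 µM, a signal rise over negative controls twice the positive control's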
# mIAP act: mouse IAP activation; muIAP, CDP-Star luminescence, 30 min; hits give high values; 1 = vehicle-only enzyme signal, 0 = enzyme-free wells; activation factor at 10 µM; 0.24% of 330,000 active;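 active means activation factor of at least 2 at 20 µM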
#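 Assay system: mouse IAP enzyme / Compound: DMSO-dissolved test compounds / Timing: 30 min, room temperature / Measured by: luminescence from enzymatic CDP-Star hydrolysis / Control set: DMSO-only wells, enzyme-free buffer wells as negative control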
# mIAP inh confirm: mouse IAP inhibition confirmation | shares compounds with mIAP inh | purified mouse IAP, CDP-Star luminescence, 30 min | inhibition, % at 10 µM | 4.7% of 11,000 active;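 active means inhibition of at least 40% at 10 µM in either of the two replicates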;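 further: plate controls were DMSO wells with enzyme for no effect and buffer wells lacking enzyme for full effect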
# An asterisk follows results filed as active; i = inactive; / = not tested or not shown.
SMILES,hIAP activ,mIAP inh,bIAP inhibitor,hIAP block,bIAP activator,mIAP act,mIAP inh confirm
Cc1ccc(N/C(N)=N/c2nc(C)cc(N3CCCCC3)n2)c(C)c1,3.1*,-270,i,-207,8.4*,3.7*,-322
NS(=O)(=O)c1ccc(N=Nc2c[nH]c(=O)c(O)c2)cc1,1.1,68*,/,-12,/,0.32,81*
C[C@H](CO)N1C[C@H](C)[C@H](CN(C)Cc2ccc(Oc3ccccc3)cc2)Oc2ccc(NC(=O)Nc3cccc4ccccc34)cc2CC1=O,1,-176,/,0,/,2.8*,-103
O=C(NC1CCSc2ccccc21)c1cccc(OC(F)F)c1 (configuration not stated),1.1,3,/,-10,/,0.97,/
CCO[C@@H]1OC(C(=O)N2CCN(Cc3ccc4c(c3)OCO4)CC2)=C[C@H](c2csc3ccccc23)[C@H]1CCCO,0.85,-3,-19,14,1.2,1,/
CC(C)COc1cccc(C(=O)Nc2ccc(N3CCOCC3)cc2N2CCOCC2)c1,0.99,4,/,0,/,0.96,/
Cc1ccc(S(=O)(=O)N2C[C@@H]3[C@H]4CC[C@H](C4)[C@@H]3[C@@H](C)[C@H]2C#N)cc1,/,-8,/,/,/,1.1,/
CCOc1ccc(NC(=O)Nc2cc(OCC(F)(F)F)cc(OCC(F)(F)F)c2)cc1,0.98,-204,30,2,0.7,3*,-108
Cc1nc(SCc2nc3c(F)cccc3[nH]2)c2oc3ccccc3c2n1,1,16,/,-1,/,0.84,/
CC1(C)OC(=O)C(=Cc2ccc(-c3ccc(S(N)(=O)=O)cc3)o2)C(=O)O1,0.99,64*,-16,1,1.2,0.36,79*
O=C(C1=NOC(CNc2ncc(C(F)(F)F)cc2Cl)C1)N1CCOCC1 (configuration not stated),1.1,-1,2,-6,1,1,/
CCOC(=O)Cc1nnc2c(Nc3ccc(Cl)cc3)nc3nonc3n12,0.82,25,5,18,0.9,0.75,37*
Cn1cnnc1SCC(=O)N1CCN(C(=O)c2ccco2)CC1,0.91,-3,20,9,0.8,1,/
O=C(NNC(=S)NCc1ccco1)c1ccc(Cl)s1,1.4,14,2,-36,1,0.86,/
CC(=O)c1cccc(NC(=O)NC2CCCCCCC2)c1,1.2,-18,/,-23,/,1.2,/
Cn1cccc1C(=O)OCc1cc(Cl)cc2c1OCOC2,1.1,6,-1,-7,1,0.94,24*
S=c1[nH]nc(COc2ccccc2)n1/N=C/C=C/c1ccco1,1,51*,/,0,/,0.49,58*
c1coc(CNc2nc(-c3cccs3)cs2)c1,1,45*,2,0,1,0.55,49*
COCCOc1ccc(C(F)(F)F)cc1NC(=O)COC(=O)c1ccc(N2CCCC2=O)cc1,1.2,0,/,-19,/,1,/
O=c1c(O)cccc2cc(O)c(O)c(O)c12,1.1,61*,/,-14,/,0.39,74*
CCN(Cc1ccccc1)c1ccc(N=Nc2nn(C)c(C)c2[N+](=O)[O-])cc1,0.65,34,6,35,0.9,0.66,/
COc1ccc(NC(=O)COc2cc(C)cc(C)c2)cc1S(=O)(=O)N1CCCCC1,0.9,-18,/,10,/,1.2,/
Cc1cc(C)n2nc(SCC(=O)N3CC(C)CC(C)C3)nc2n1 (configuration not stated),1.1,0,/,-8,/,1,/
Cc1cc(=O)oc(C)c1C(=O)NNC(=O)C1(C)CC1Br (configuration not stated),1.1,-8,/,-8,/,1.1,/
COc1cccc(CNC(=O)Cn2nc(C)c([N+](=O)[O-])c2C)c1,0.9,3,/,10,/,0.97,/
